From ChEMBL document CHEMBL1125344, “(Pyridylcyanomethyl)piperazines as orally active PAF antagonists” (J Med Chem, 1992)

Assays:
[1] = biological target: Platelet-activating factor receptor (Mus musculus) (UniProt Q62035); experiment: Oral dose required to inhibit PAF-induced mortality (PAF-Antagonistic activity)in mice by 50%.; format: functional; details: Mus sp.
Summary of the method: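 Male Swiss mice, 22-26 g, in groups of 10. Compound or saline given po (20 mL/kg) 60 min before C18-PAF 100 µg/kg plus propranolol 1 mg/kg by tail vein. ID50 from percent inhibition of mortality versus controls.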

[2] = biological target: Platelet-activating factor receptor (Rattus norvegicus) (UniProt P46002); experiment: Dose required to inhibit PAF-induced hypotension (PAF-Antagonistic activity) in normotensive rats by 50%.; format: functional
Summary of the method: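 Male Sprague-Dawley rats, 180-220 g, anesthetized with sodium pentobarbital ip. Carotid blood pressure recorded. Compound given iv in saline (1 mL/kg) via femoral vein 3 min before PAF 0.5 µg/kg iv; vehicle controls. ID50 by linear regression of one curve of at least four doses, each the mean % inhibition from two or more experiments.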

[3] = biological target: Platelet-activating factor receptor (Rattus norvegicus) (UniProt P46002); experiment: In vivo dose administered intravenously to inhibit PAF-induced hypotension (PAF-Antagonistic activity) in normotensive rats by 59%.; format: functional, organism-based
[4] = biological target: Platelet-activating factor receptor (Rattus norvegicus) (UniProt P46002); experiment: In vivo dose administered intravenously to inhibit PAF-induced hypotension (PAF-Antagonistic activity) in normotensive rats by 55%.; format: functional, organism-based

Sequence of Platelet-activating factor receptor (Rattus norvegicus) (P46002 whole entry): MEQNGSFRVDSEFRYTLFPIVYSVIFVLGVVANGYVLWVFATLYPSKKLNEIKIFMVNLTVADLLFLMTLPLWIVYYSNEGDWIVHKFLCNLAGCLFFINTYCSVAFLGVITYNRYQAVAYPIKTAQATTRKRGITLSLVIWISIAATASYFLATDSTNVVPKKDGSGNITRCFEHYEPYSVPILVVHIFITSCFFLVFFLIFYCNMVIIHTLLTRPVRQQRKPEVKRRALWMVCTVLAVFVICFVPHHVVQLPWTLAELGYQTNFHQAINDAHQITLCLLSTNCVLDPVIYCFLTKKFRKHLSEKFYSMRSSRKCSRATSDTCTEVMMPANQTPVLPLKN
Sequence of Platelet-activating factor receptor (Mus musculus) (Q62035 whole entry): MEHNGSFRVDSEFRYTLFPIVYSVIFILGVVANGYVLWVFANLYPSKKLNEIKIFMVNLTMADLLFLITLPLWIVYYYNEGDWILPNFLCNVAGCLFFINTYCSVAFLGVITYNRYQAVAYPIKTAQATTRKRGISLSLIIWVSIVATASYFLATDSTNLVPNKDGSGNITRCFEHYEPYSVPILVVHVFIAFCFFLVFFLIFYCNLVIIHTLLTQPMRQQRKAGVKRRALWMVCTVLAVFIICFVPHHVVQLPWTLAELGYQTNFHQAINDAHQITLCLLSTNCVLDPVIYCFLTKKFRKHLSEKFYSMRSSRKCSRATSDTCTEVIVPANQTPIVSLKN

Row | Compound | ID50 [1] [mg/kg] | ID50 [2] [mg/kg] | ID50 [3] [mg/kg] | ID50 [4] [mg/kg]
1 | N#CC(c1cccnc1)N1CCN(C(=O)CNCCC(c2ccccc2)c2ccccc2)CC1 (configuration not stated) | 14 | 0.21 | – | –
2 | CCCCCCCC(=O)N1CCN(C(C#N)c2cccnc2)CC1 (configuration not stated) | 100 | 1.2 | – | –
3 | N#CC(c1cccnc1)N1CCN(C(=O)C(CCc2ccccc2)c2ccccc2)CC1 (configuration not stated) | – | 0.73 | – | –
4 | N#CC(c1cccnc1)N1CCN(C(=O)Cc2cccc3ccccc23)CC1 (configuration not stated) | > 50 | 1.3 | – | –
5 | N#CC(c1cccnc1)N1CCN(C(=O)/C=C/c2ccccc2)CC1 (configuration not stated) | 100 | 0.24 | – | –
6 | CN(CC(=O)N1CCN(C(C#N)c2cccnc2)CC1)c1ccccc1 (configuration not stated) | – | 2.2 | – | –
7 | N#CC(c1ccncc1)N1CCN(C(=O)CNC(=O)C(c2ccccc2)c2ccccc2)CC1 (configuration not stated) | > 20 | 0.47 | – | –
8 | COc1cc(C(=O)N2CCN(Cc3cccnc3)CC2)cc(OC)c1OC | > 100 | > 5 | – | –
9 | CC(c1ccccc1)N(C)CC(=O)N1CCN(C(C#N)c2cccnc2)CC1 (configuration not stated) | > 50 | 0.77 | – | –
10 | COc1cc(C(=O)N2CCN(C(C#N)c3ccccn3)CC2)cc(OC)c1OC (configuration not stated) | – | > 5 | – | –
11 | N#CC(c1ccncc1)N1CCN(C(=O)CC(O)(c2ccccc2)c2ccccc2)CC1 (configuration not stated) | 7.7 | 0.061 | – | –
12 | N#CC(c1cccnc1)N1CCN(CCNC(=O)CC(c2ccccc2)c2ccccc2)CC1 (configuration not stated) | – | 2.2 | – | –
13 | N#CC(c1cccnc1)C1CCN(C(=O)CNC(c2ccccc2)c2ccccc2)CC1 (configuration not stated) | 2.6 | 0.03 | – | –
14 | CC(C(=O)N1CCN(C(C#N)c2cccnc2)CC1)c1ccccc1 (configuration not stated) | > 50 | 0.26 | – | –
15 | N#CC(c1cccnc1)N1CCN(C(=O)CC(c2ccccc2)c2ccccc2)CC1 (configuration not stated) | 12 | 0.013 | – | –
16 | N#CC(c1ccncc1)N1CCN(C(=O)CC(c2ccccc2)c2ccccc2)CC1 (configuration not stated) | 7.3 | 0.041 | – | –
17 | COc1cc(C(=O)N2CCN(C(=S)c3cccnc3)CC2)cc(OC)c1OC | 100 | > 5 | – | –
18 | N#CC(c1cccc([N+](=O)[O-])c1)N1CCN(C(=O)CC(c2ccccc2)c2ccccc2)CC1 (configuration not stated) | > 30 | > 5 | – | –
19 | N#CC(=C1CCN(C(=O)CC(c2ccccc2)c2ccccc2)CC1)c1cccnc1 | 30 | 0.42 | – | –
20 | N#CC(c1ccncc1)N1CCN(CCNC(c2ccccc2)c2ccccc2)CC1 (configuration not stated) | 29 | – | 5 | –
21 | Cc1nnc2n1-c1sc(CCC(=O)N3CCOCC3)cc1C(c1ccccc1Cl)=NC2 | 0.97 | 0.17 | – | –

Row | Compound | ID50 [1] [mg/kg] | ID50 [2] [mg/kg] | ID50 [3] [mg/kg] | ID50 [4] [mg/kg]
22 | N#CC(c1cccnc1)N1CCC(OC(=O)CC(c2ccccc2)c2ccccc2)CC1 (configuration not stated) | – | > 5 | – | –
23 | O=C(CC(c1ccccc1)c1ccccc1)N1CCC(Nc2cccnc2)CC1 | – | 2.4 | – | –
24 | N#CC(c1cccnc1)N1CCN(C(=O)Cc2ccccc2)CC1 (configuration not stated) | 50 | 1.5 | – | –
25 | Cn1ccc(C(C#N)N2CCN(C(=O)CC(c3ccccc3)c3ccccc3)CC2)c1 (configuration not stated) | – | 4.2 | – | –
26 | N#CC(c1cccc(C(F)(F)F)c1)N1CCN(C(=O)CC(c2ccccc2)c2ccccc2)CC1 (configuration not stated) | > 30 | > 5 | – | –
27 | N#CC(c1cccnc1)N1CCN(CCC(c2ccccc2)c2ccccc2)CC1 (configuration not stated) | 15 | 3.1 | – | –
28 | CC(C#N)(c1cccnc1)N1CCN(C(=O)C(c2ccccc2)c2ccccc2)CC1 (configuration not stated) | > 30 | > 5 | – | –
29 | O=C(CC(c1ccccc1)c1ccccc1)N1CCN(Cc2cccnc2)CC1 | 35 | 0.48 | – | –
30 | CN(CC(=O)N1CCN(C(C#N)c2cccnc2)CC1)C(c1ccccc1)c1ccccc1 (configuration not stated) | 4.6 | 0.33 | – | –
31 | N#CC(c1cccnc1)N1CCN(C(=O)/C(=C/c2ccccc2)c2ccccc2)CC1 (configuration not stated) | > 20 | 0.17 | – | –
32 | COc1cc(CCC(=O)N2CCN(C(=O)c3cc(OC)c(OC)c(OC)c3)CC2)cc(OC)c1OC | – | > 5 | – | –
33 | COc1cc(CCC(=O)N2CCN(C(C#N)c3cccnc3)CC2)cc(OC)c1OC (configuration not stated) | 100 | 2 | – | –
34 | N#CC(c1cccnc1)N1CCN(C(=O)c2ccccc2)CC1 (configuration not stated) | – | > 5 | – | –
35 | N#CC(c1cccnc1)N1CCN(C(=O)OCC(c2ccccc2)c2ccccc2)CC1 (configuration not stated) | > 30 | 0.078 | – | –
36 | N#CC(c1cccnc1)N1CCN(C(=O)C(c2ccccc2)c2ccccc2)CC1 (configuration not stated) | 12 | 0.11 | – | –
37 | N#CC(c1cccnc1)C1CCN(C(=O)C(c2ccccc2)c2ccccc2)CC1 (configuration not stated) | 14 | 0.023 | – | –
38 | N#CC(c1cccnc1)N1CCN(C(=O)CC(O)(c2ccccc2)c2ccccc2)CC1 (configuration not stated) | 4.7 | 0.061 | – | –
39 | N#CC(c1cccnc1)N1CCN(C(=O)CNc2ccccc2)CC1 (configuration not stated) | 28 | 0.49 | – | –
40 | N#CC(c1cccnc1)N1CCN(CCNC(=O)C(c2ccccc2)c2ccccc2)CC1 (configuration not stated) | 50 | 0.29 | – | –
41 | N#CC1(Nc2cccnc2)CCN(C(=O)CNC(c2ccccc2)c2ccccc2)CC1 | 15 | 0.096 | – | –
42 | N#CC(c1cccnc1)N1CCN(C(=O)C=C(c2ccccc2)c2ccccc2)CC1 (configuration not stated) | 50 | 0.049 | – | –

Row | Compound | ID50 [1] [mg/kg] | ID50 [2] [mg/kg] | ID50 [3] [mg/kg] | ID50 [4] [mg/kg]
43 | Cn1cc(C(C#N)N2CCN(C(=O)CC(c3ccccc3)c3ccccc3)CC2)c2ccccc21 (configuration not stated) | – | > 5 | – | –
44 | CN(CCCc1ccccc1)CC(=O)N1CCN(C(C#N)c2cccnc2)CC1 (configuration not stated) | – | > 5 | – | –
45 | N#CC(c1cccnc1)N1CCN(C(=O)CNCc2ccccc2)CC1 (configuration not stated) | 50 | 0.8 | – | –
46 | O=C(C(c1ccccc1)c1ccccc1)N1CC[N+]([O-])(Cc2cccnc2)CC1 | – | > 5 | – | –
47 | CC(c1cccnc1)N1CCN(C(=O)C(c2ccccc2)c2ccccc2)CC1 (configuration not stated) | 100 | 3.6 | – | –
48 | N#CC(c1cncs1)N1CCN(C(=O)CC(c2ccccc2)c2ccccc2)CC1 (configuration not stated) | 25 | 0.75 | – | –
49 | N#CC(c1cccnc1)N1CCN(C(=O)CNc2cccc3ccccc23)CC1 (configuration not stated) | – | 2.5 | – | –
50 | N#CC(c1cccc(Cl)c1)N1CCN(C(=O)CC(c2ccccc2)c2ccccc2)CC1 (configuration not stated) | > 30 | > 5 | – | –
51 | N#CC(c1cccnc1)N1CCN(C(=O)NC(c2ccccc2)c2ccccc2)CC1 (configuration not stated) | 30 | 0.29 | – | –
52 | N#CC(c1ccncc1)N1CCN(C(=O)CCNC(c2ccccc2)c2ccccc2)CC1 (configuration not stated) | 3.2 | 0.037 | – | –
53 | COc1cc(C(=O)N2CCN(C(=O)c3cc(OC)c(OC)c(OC)c3)CC2)cc(OC)c1OC | > 100 | 4.7 | – | –
54 | CC(C)(C)C(=O)N1CCN(C(C#N)c2cccnc2)CC1 (configuration not stated) | – | > 5 | – | –
55 | CC(C(=O)N1CCN(C(C#N)c2cccnc2)CC1)(c1ccccc1)c1ccccc1 (configuration not stated) | > 30 | 0.14 | – | –
56 | COc1cc(C(=O)N2CCN(C(C#N)c3cccnc3)CC2)cc(OC)c1OC (configuration not stated) | > 100 | 4.4 | – | –
57 | N#CC(c1cccnc1)N1CCN(C(=O)Cc2c[nH]c3ccccc23)CC1 (configuration not stated) | > 50 | 3.3 | – | –
58 | N#CC(c1cccnc1)N1CCN(C(=O)CNCC(c2ccccc2)c2ccccc2)CC1 (configuration not stated) | > 10 | 0.36 | – | –
59 | NC(=O)C(c1cccnc1)N1CCN(C(=O)C(c2ccccc2)c2ccccc2)CC1 (configuration not stated) | – | > 5 | – | –
60 | COc1cc(C(=O)N2CCN(C(=O)c3cccnc3)CC2)cc(OC)c1OC | > 100 | > 5 | – | –
61 | N#CC(c1cccnc1)N1CCN(C(=O)C(Cc2ccccc2)c2ccccc2)CC1 (configuration not stated) | > 50 | 0.12 | – | –
62 | CCCCCCCCCCCCCCCC(=O)N1CCN(C(C#N)c2cccnc2)CC1 (configuration not stated) | – | > 5 | – | –
63 | N#Cc1cccc(C(C#N)N2CCN(C(=O)CC(c3ccccc3)c3ccccc3)CC2)c1 (configuration not stated) | > 30 | > 5 | – | –

Row | Compound | ID50 [1] [mg/kg] | ID50 [2] [mg/kg] | ID50 [3] [mg/kg] | ID50 [4] [mg/kg]
64 | N#CC(c1cccnc1)N1CCN(C(=O)CNCCCc2ccccc2)CC1 (configuration not stated) | 50 | 1.3 | – | –
65 | N#CC(c1cccnc1)N1CCN(C(=O)CN(Cc2ccccc2)c2ccccc2)CC1 (configuration not stated) | > 30 | 0.42 | – | –
66 | O=C(c1cccnc1)N1CCN(C(=O)C(c2ccccc2)c2ccccc2)CC1 | – | > 5 | – | –
67 | N#CC(c1cccnc1)N1CCN(C(=S)C(c2ccccc2)c2ccccc2)CC1 (configuration not stated) | > 50 | 0.45 | – | –
68 | N#CC(c1cccnc1)N1CCN(C(=O)C(Cc2ccccc2)Cc2ccccc2)CC1 (configuration not stated) | 100 | 0.68 | – | –
69 | N#CC1(Nc2cccnc2)CCN(C(=O)CC(c2ccccc2)c2ccccc2)CC1 | 12 | 0.04 | – | –
70 | N#CC(CN1CCN(C(=O)C(c2ccccc2)c2ccccc2)CC1)c1cccnc1 (configuration not stated) | – | > 5 | – | –
71 | N#CC(c1cccnc1)N1CCN(C(=O)CN(Cc2ccccc2)Cc2ccccc2)CC1 (configuration not stated) | > 10 | 1.7 | – | –
72 | N#CC(c1cccnc1)N1CCN(CC(=O)NCCC(c2ccccc2)c2ccccc2)CC1 (configuration not stated) | > 30 | 3 | – | –
73 | CC(NCC(=O)N1CCN(C(C#N)c2cccnc2)CC1)c1ccccc1 (configuration not stated) | 18 | 0.39 | – | –
74 | N#CC(c1cccnc1)N1CCN(C(=O)CCc2ccccc2)CC1 (configuration not stated) | 44 | 1.2 | – | –
75 | N#CC(c1cccnc1)N1CCN(C(=O)c2ccc3ccccc3c2)CC1 (configuration not stated) | – | – | – | 5
76 | N#CC(c1cccnc1)N1CCN(C(=O)CCNC(c2ccccc2)c2ccccc2)CC1 (configuration not stated) | 5.4 | 0.025 | – | –
77 | N#CC(c1cccnc1)N1CCN(C(=O)CNC(c2ccccc2)c2ccccc2)CC1 (configuration not stated) | 5.9 | 0.023 | – | –
78 | O=C(C(c1ccccc1)c1ccccc1)N1CCN(Cc2cccnc2)CC1 | – | 2.7 | – | –
79 | N#CC(c1cccnc1)N1CCN(C(=O)CNC(Cc2ccccc2)c2ccccc2)CC1 (configuration not stated) | > 10 | 0.38 | – | –
80 | CCCCC(=O)N1CCN(C(C#N)c2cccnc2)CC1 (configuration not stated) | > 50 | 4.3 | – | –
81 | COc1cc(CC(=O)N2CCN(C(C#N)c3cccnc3)CC2)cc(OC)c1OC (configuration not stated) | > 50 | 2.5 | – | –
